# Measured values taken from article PMC9091492 (RSC Advances, 2018).
# Columns and labels:
# Type in all cases: cell-based
# [1] = MTT cytotoxic assay, HeLa; details: human, HeLa cells
# Method in brief: (§1)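 Cells grown in RPMI-1640 with 10% fetal bovine serum, 5% CO2, 37 °C. Seeded at 5 × 10^4 cells per mL, 24 h to form a monolayer, then medium replaced with fresh medium plus test compound at 50, 25, 12.5, 6.25, 3.125, 1.5625 μg mL−1. After 3 days, MTT 4 h, formazan in DMSO, OD 570 nm. Inhibition rate from OD versus control, IC50 calculated; three individual experiments, mean ± SD; adriamycin positive control.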
# [2] = MTT cytotoxic assay, HepG2; details: human, HepG2 cells
# Method in brief: as §1
# [3] = MTT cytotoxic assay, A549; details: human, A549 cells
# Method in brief: as §1
structure (smiles),measurement,setting,value
"COc1cccc2c1C(=O)c1c(O)c3c(c(O)c1C2=O)C[C@@](O)(C(=O)CO)C[C@@H]3O[C@H]1C[C@H](N)[C@H](O)[C@H](C)O1 [Adriamycin, adriamycin]",IC50 at 3 days,[1],480 ± 70 nM
same,IC50 at 3 days,[2],1250 ± 40 nM
same,IC50 at 3 days,[3],680 ± 60 nM
